Results published in ChEMBL document CHEMBL1128557, “Synthesis, antitumor activity, and chemical properties of silaplatin and related platinum (II) and platinum (IV) complexes derived from beta-silyl amines” (J Med Chem, 1995).

Columns and labels:
Tumor Cell line [1] = assay: The compound was evaluated in vitro for the log10 molecular concentration that caused 50 % of 60 human tumor cell line kills; assay type: ADME, cell-based
Method in brief: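 Human tumor cell lines (leukemia, non-small-cell lung, ovarian, renal) were preincubated 24 h. Platinum complexes were then added as five 10-fold dilutions, 0.01–100 μM, for 48 h, followed by in situ fixation and staining, with solubilized stain read spectrophotometrically. Log LC50 (50% cell kill) was averaged across cell lines within one experiment.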

Tumor Cell line [2] = assay: Evaluated in vitro for the log10 molecular concentration that caused 50 % inhibition of tumor growth of 60 human tumor cell lines; assay type: functional, cell-based
Method in brief: (§1)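 Cells preincubated 24 h, then exposed to the agent at five 10-fold dilutions (0.01–100 μM for the platinum complexes) for 48 h. Cells fixed in situ and stained; solubilized stain read spectrophotometrically. Panel of leukemia, non-small-cell lung, ovarian and renal lines. Log GI50 or TGI taken per cell line in one experiment, then averaged across lines.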

Tumor Cell line [3] = assay: Evaluated in vitro for the log10 molecular concentration that caused […] tumor growth of 60 human tumor cell lines.; assay type: functional, cell-based; method in brief: as §1

Row | GI50 (Tumor Cell line [2]) [µM] | Substance | Log LC50 (Tumor Cell line [1]) | TGI (Tumor Cell line [3]) [µM]
1 | – | [Bis(aminomethyl)tetramethylenesilane]dichloropaltinum(II) | > -4 | –
2 | 5.89 | cis-Bis[[(trimethylsilyl)methyl]amino]tetrachloroplatinum(IV) | – | 22.9
